{"source": "PubChem BioAssay AID493149", "about": "(Broad Institute, 2011)", "note": "Where “and” joins values, the source holds several entries; their conditions need not be identical. Equal entries are not always repeated. Records with an inconclusive call do not appear. Calls of active or inactive are those of the source.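 How the source made its calls: active means every repeat run gives a falling-signal curve whose half-maximal concentration stays within the set limit; inconclusive means runs disagree, flat moderate inhibition, or unreliable fit; inactive means flat weak response, opposite effect, or too weak.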", "data": [{"system": "not listed separately", "test": "Candida CaCi-8 growth reduction under fluconazole – CaCi-8 strain, Alamar Blue, dry powder, set 9, dose response (AID 493149)", "details": "C. albicans CaCi-8 + fluconazole, Alamar Blue growth, 48 h; at 19.5 µM (top of the series)", "outline": "(§1)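 system = Candida albicans CaCi-8, fluconazole-resistant clinical isolate, whole cells | amount = inoculum OD600 0.00015 | technique = Alamar Blue fluorescence, 1:200 final, Ex 544 nm, Em 590 nm | schedule = 48 h compound growth at 37 °C, 2 h RT dye | probe or stimulus = fluconazole at 8 µg/mL final, sub-toxic level | medium = defined RPMI/MOPS medium, glucose, uridine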", "values": [{"smiles": "COC(=O)Cn1nc(-c2cncnc2)c2ccccc21", "activity change, negative = inhibition": "-4.22% (inactive)"}]}, {"system": "not listed separately", "test": "Candida CaCi-8 growth reduction under fluconazole – CaCi-8 strain, Alamar Blue, dry powder, set 9, dose response (AID 493149)", "details": "C. albicans CaCi-8 + fluconazole, Alamar Blue growth, 48 h; at 26 µM (top of the series)", "outline": "as §1", "values": [{"smiles": "O=C(Cn1nc(-c2ccccc2)c2ccccc21)Oc1ccccc1", "activity change, negative = inhibition": "-1.98% (inactive)"}, {"smiles": "COC(=O)CCn1nc(-c2ccccc2)c2ccccc21", "activity change, negative = inhibition": "-11.6% (inactive)"}, {"smiles": "N#CCn1nc(-c2ccccc2)c2ccccc21", "activity change, negative = inhibition": "-24.1% (inactive)"}, {"smiles": "c1ccc(-c2nn(Cc3nn[nH]n3)c3ccccc23)cc1", "activity change, negative = inhibition": "-10.1% (inactive)"}, {"smiles": "CC(C)(C)OC(=O)Cn1nc(-c2ccccc2)c2ccccc21", "activity change, negative = inhibition": "14.2% (inactive)"}, {"smiles": "COC(=O)Cn1nc(-c2ccc(C(F)(F)F)cc2)c2ccccc21", "activity change, negative = inhibition": "-7.01% (inactive)"}, {"smiles": "CCOC(=O)Cn1nc(-c2ccccc2)c2ccccc21", "activity change, negative = inhibition": "-1.88% (inactive)"}, {"smiles": "CC(C)OC(=O)Cn1nc(-c2ccccc2)c2ccccc21", "activity change, negative = inhibition": "6.95% (inactive)"}, {"smiles": "COC(=O)Cn1nc(-c2ccccc2)c2ccc(C#N)cc21", "activity change, negative = inhibition": "-13.5% (inactive)"}, {"smiles": "c1ccc(-c2nn(Cc3ncco3)c3ccccc23)cc1", "activity change, negative = inhibition": "4.54% (inactive)"}]}, {"system": "C. albicans CaCi-8 + fluconazole, Alamar Blue growth, 48 h", "test": "Candida CaCi-8 growth reduction under fluconazole – CaCi-8 strain, Alamar Blue, dry powder, set 9, dose response (AID 493149)", "details": "not given", "outline": "as §1", "values": [{"smiles": "COC(=O)Cn1nc(-c2ccccc2)c2ccc(OC)cc21", "AC50": "12.7 µM"}, {"smiles": "COC(=O)Cn1nc(-c2ccccc2C)c2ccccc21", "AC50": "6.96 µM"}, {"smiles": "COC(=O)Cn1nc(-c2ccccc2)c2ccc(Cl)cc21", "AC50": "8.57 µM"}, {"smiles": "COC(=O)Cn1nc(-c2ccccc2)c2ccccc21", "AC50": "2.18 µM"}, {"smiles": "COC(=O)Cn1nc(-c2cccc(C)c2)c2ccccc21", "AC50": "1.34 µM"}, {"smiles": "COC(=O)Cn1nc(-c2ccccc2)c2ccc(C)cc21", "AC50": "7.29 µM"}, {"smiles": "COC(=O)Cn1nc(-c2ccccc2OC)c2ccccc21", "AC50": "10.2 µM"}, {"smiles": "COC(=O)Cn1nc(-c2cccc(OC)c2)c2ccccc21", "AC50": "1.2 µM"}, {"smiles": "COC(=O)Cn1c2ccccc2c2nc3n(c(=O)c21)CCS3", "AC50": "8.51 µM"}, {"smiles": "COC(=O)Cn1nc(-c2ccccc2)c2cc(OC)ccc21", "AC50": "18.6 µM"}, {"smiles": "COC(=O)Cn1nc(-c2ccccc2)c2cc(F)ccc21", "AC50": "6.98 µM"}, {"smiles": "COC(=O)Cn1nc(-c2cccc(F)c2)c2ccccc21", "AC50": "2.14 µM"}, {"smiles": "COC(=O)Cn1nc(-c2ccccc2)c2ccc(F)cc21", "AC50": "8.34 µM"}, {"smiles": "O=C(Cn1c2ccccc2c2nc3n(c(=O)c21)CCS3)N1CCCC1", "AC50": "1.65 µM and 3.48 µM"}, {"smiles": "COC(=O)Cn1nc(-c2ccccc2)c2cc(C)ccc21", "AC50": "5.33 µM"}, {"smiles": "COC(=O)Cn1nc(-c2ccc(OC)cc2)c2ccccc21", "AC50": "8.3 µM"}, {"smiles": "COC(=O)[C@@H](C)n1nc(-c2ccccc2)c2ccccc21", "note": "(racemic)", "AC50": "15.9 µM"}, {"smiles": "COC(=O)Cn1nc(-c2ccc(F)cc2)c2ccccc21", "AC50": "8.21 µM"}]}]}
